Source: ChEMBL document CHEMBL4706706, “Structure-activity relationship and mechanistic studies for a series of cinnamyl hydroxamate histone deacetylase inhibitors” (Bioorg Med Chem, 2021)
Activity calls are given as the source filed them. The rule behind the calls is not given here.

What was measured:
[1] = tested on: HCT-116; assay: Cytotoxicity against human HCT-116 cells assessed as reduction in cell viability measured after 72 hrs by MTT assay; assay type: functional, cell-based; conditions: HCT-116, 72 h
[2] = tested on: MCF7; assay: Cytotoxicity against human MCF7 cells assessed as reduction in cell viability measured after 72 hrs by MTT assay; assay type: functional, cell-based; conditions: MCF7, 72 h
[3] = tested on: Jurkat; assay: Cytotoxicity against human Jurkat cells assessed as reduction in cell viability measured after 72 hrs by MTT assay; assay type: functional, cell-based
[4] = tested on: NAMALVA; assay: Cytotoxicity against human NAMALVA cells assessed as reduction in cell viability measured after 72 hrs by MTT assay; assay type: functional, cell-based
[5] = Cytotoxicity against human HS5 cells assessed as reduction in cell viability measured after 72 hrs by MTT assay; assay type: ADME, cell-based; conditions: HS5, 72 h
[6] = tested on: Jurkat; assay: Cytotoxicity against human Jurkat cells assessed as reduction in cell viability measured after 24 hrs MTT assay; assay type: functional, cell-based
[7] = tested on: Jurkat; assay: Cytotoxicity against human Jurkat cells assessed as reduction in cell viability measured after 48 hrs MTT assay; assay type: functional, cell-based
[8] = tested on: Jurkat; assay: Cytotoxicity against human Jurkat cells assessed as reduction in cell proliferation at IC50 measured after 48 hrs by Ki-67 staining based fluorescence assay; assay type: functional
How it was run: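 Ki-67 stained per kit instructions; mean fluorescence intensity by flow cytometry, normalized to untreated cells; at least three independent experiments, ANOVA with Bonferroni post-test.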

[9] = tested on: Jurkat; assay: Induction of apoptosis in human Jurkat cells assessed as viable cells at 0.5 times IC50 measured after 48 hrs by Annexin V-FITC/7AAD staining based flow cytometry (reference value: 85.2%); assay type: functional
[10] = tested on: Jurkat; assay: Cytotoxicity against human Jurkat cells assessed as reduction in cell viability MTT assay; assay type: functional, cell-based; conditions: time 24-72 hrs, TDE = time-dependent effect
How it was run: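 Jurkat cells (2 × 10^4/well) in RPMI with 10% FBS and 1% penicillin–streptomycin, exposed 24, 48 and 72 h to compound (0.0032–50 μM); 1% DMSO as negative control. MTT at 0.5 mg/mL final for 3 h, formazan dissolved in 0.1 N HCl/isopropanol. IC50 with 95% confidence intervals from sigmoidal nonlinear regression; mean ± SEM.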

[11] = tested on: Jurkat; assay: Induction of apoptosis in human Jurkat cells assessed as early apoptotic cells at 0.5 times IC50 measured after 48 hrs by Annexin V-FITC/7AAD staining based flow cytometry (reference value: 6.05%); assay type: functional
[12] = tested on: Jurkat; assay: Induction of apoptosis in human Jurkat cells assessed as late apoptotic cells at 0.5 times IC50 measured after 48 hrs by Annexin V-FITC/7AAD staining based flow cytometry (reference value: 6.77%); assay type: functional
[13] = tested on: Jurkat; assay: Induction of apoptosis in human Jurkat cells assessed as necrotic cells at 0.5 times IC50 measured after 48 hrs by Annexin V-FITC/7AAD staining based flow cytometry (reference value: 0.23%); assay type: functional
[14] = tested on: NAMALVA; assay: Induction of apoptosis in human NAMALVA cells assessed as viable cells at 0.5 times IC50 measured after 48 hrs by Annexin V-FITC/7AAD staining based flow cytometry (reference value: 90.4%); assay type: functional
[15] = tested on: NAMALVA; assay: Induction of apoptosis in human NAMALVA cells assessed as early apoptotic cells at 0.5 times IC50 measured after 48 hrs by Annexin V-FITC/7AAD staining based flow cytometry (reference value: 5.07%); assay type: functional
[16] = tested on: NAMALVA; assay: Induction of apoptosis in human NAMALVA cells assessed as late apoptotic cells at 0.5 times IC50 measured after 48 hrs by Annexin V-FITC/7AAD staining based flow cytometry (reference value: 3.52%); assay type: functional
[17] = tested on: NAMALVA; assay: Induction of apoptosis in human NAMALVA cells assessed as necrotic cells at 0.5 times IC50 measured after 48 hrs by Annexin V-FITC/7AAD staining based flow cytometry (reference value: 1.05%); assay type: functional
[18] = target: T1, Protein deacetylase HDAC6 (Homo sapiens) (UniProt Q9UBN7); assay: Inhibition of HDAC6 in human Jurkat cells assessed as increase in acetylated alpha-tubulin expression at IC50 measured after 48 hrs by Western blot analysis; assay type: cell-based
T1 sequence (whole entry): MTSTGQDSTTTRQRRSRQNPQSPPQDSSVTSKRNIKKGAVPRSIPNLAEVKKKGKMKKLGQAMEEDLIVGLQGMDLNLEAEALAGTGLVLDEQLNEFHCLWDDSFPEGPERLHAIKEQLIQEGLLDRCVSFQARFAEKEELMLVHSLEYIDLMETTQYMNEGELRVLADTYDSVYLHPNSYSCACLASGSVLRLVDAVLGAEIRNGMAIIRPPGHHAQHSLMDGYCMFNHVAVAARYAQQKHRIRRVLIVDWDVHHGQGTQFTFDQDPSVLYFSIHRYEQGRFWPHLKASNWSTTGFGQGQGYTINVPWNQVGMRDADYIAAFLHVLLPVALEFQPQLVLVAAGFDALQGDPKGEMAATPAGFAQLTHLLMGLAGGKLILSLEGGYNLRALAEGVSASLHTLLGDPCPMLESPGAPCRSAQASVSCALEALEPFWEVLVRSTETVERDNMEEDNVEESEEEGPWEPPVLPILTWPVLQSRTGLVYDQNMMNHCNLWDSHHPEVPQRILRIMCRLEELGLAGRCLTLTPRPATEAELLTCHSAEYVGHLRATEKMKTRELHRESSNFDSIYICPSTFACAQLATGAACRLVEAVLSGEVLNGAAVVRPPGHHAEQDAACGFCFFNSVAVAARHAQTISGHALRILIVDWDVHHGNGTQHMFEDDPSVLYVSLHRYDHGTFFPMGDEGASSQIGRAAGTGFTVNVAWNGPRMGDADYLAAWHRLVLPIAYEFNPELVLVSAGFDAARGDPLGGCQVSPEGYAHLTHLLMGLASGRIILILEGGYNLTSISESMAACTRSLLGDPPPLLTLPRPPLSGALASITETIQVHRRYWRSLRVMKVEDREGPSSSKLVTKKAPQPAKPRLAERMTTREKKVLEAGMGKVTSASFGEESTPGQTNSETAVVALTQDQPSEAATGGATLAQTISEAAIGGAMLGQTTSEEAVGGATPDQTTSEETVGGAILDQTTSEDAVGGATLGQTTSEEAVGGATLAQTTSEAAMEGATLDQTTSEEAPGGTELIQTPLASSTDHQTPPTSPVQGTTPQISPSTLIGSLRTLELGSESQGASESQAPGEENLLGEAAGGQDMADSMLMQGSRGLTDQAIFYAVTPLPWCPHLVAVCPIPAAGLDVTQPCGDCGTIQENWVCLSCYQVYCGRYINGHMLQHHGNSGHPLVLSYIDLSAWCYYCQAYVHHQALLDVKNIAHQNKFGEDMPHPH

[19] = target: T1, Protein deacetylase HDAC6 (Homo sapiens); assay: Inhibition of HDAC6 in human NAMALVA cells assessed as increase in acetylated alpha-tubulin expression at IC50 measured after 48 hrs by Western blot analysis; assay type: cell-based
[20] = target: T2, Histone deacetylase (Homo sapiens) (UniProt Q13547+O15379+Q9UBN7+Q92769+Q9UQL6+Q8WUI4+Q9BY41+Q96DB2+P56524+Q9UKV0+Q969S8); assay: Inhibition of HDAC in human Jurkat cells assessed as increase in gammaH2AX expression at IC50 measured after 48 hrs by Western blot analysis; assay type: cell-based
[21] = target: T2, Histone deacetylase (Homo sapiens); assay: Inhibition of HDAC in human NAMALVA cells assessed as increase in gammaH2AX expression at IC50 measured after 48 hrs by Western blot analysis; assay type: cell-based
[22] = tested on: Jurkat; assay: Effect on phosphoserine expression in human Jurkat cells at IC50 measured after 48 hrs by Western blot analysis; assay type: functional, cell-based
[23] = tested on: Jurkat; assay: Effect on phosphotyrosine expression in human Jurkat cells at IC50 measured after 48 hrs by Western blot analysis; assay type: functional, cell-based
[24] = tested on: NAMALVA; assay: Effect on phosphoserine expression in human NAMALVA cells at IC50 measured after 48 hrs by Western blot analysis; assay type: functional, cell-based
[25] = tested on: NAMALVA; assay: Effect on phosphotyrosine expression in human NAMALVA cells at IC50 measured after 48 hrs by Western blot analysis; assay type: functional, cell-based
[26] = target: T2, Histone deacetylase (Homo sapiens); assay: Inhibition of HDAC in human HeLa cell nuclear extracts at 100 uM relative to control; assay type: subcellular; conditions: Nucleus
How it was run: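 Total HDAC activity measured with HeLa nuclear extract as enzyme source; single dose of 100 µM run in duplicate.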

[27] = target: T3, Protein deacetylase HDAC6 (Homo sapiens, UniProt Q9UBN7); assay: Inhibition of recombinant human full-length N-terminal GST-tagged HDAC6 (1 to 1215 residues) expressed in baculovirus infected Sf9 insect cells using RHKK(Ac)AMC as substrate preincubated for 5 to 10 mins followed by substrate addition and measured after 2 hrs by fluorescence assay
T3 sequence (Q9UBN7 whole entry): T1 sequence (whole entry)

[28] = Selectivity index, ratio of IC50 for human HS5 cells to IC50 for human Jurkat cells
[29] = Selectivity index, ratio of IC50 for human HS5 cells to IC50 for human NAMALVA cells
[30] = Selectivity ratio of IC50 for human HCT-116 cells to IC50 for human Jurkat cells; assay type: functional
[31] = Selectivity ratio of IC50 for human HCT-116 cells to IC50 for human NAMALVA cells; assay type: functional

SMILES | IC50 [1] [µM] | IC50 [2] [µM] | IC50 [3] [µM] | IC50 [4] [µM] | IC50 [5] [µM] | IC50 [6] [µM] | IC50 [7] [µM] | Activity [8] | Activity [9] [%] | Activity [10] | Activity [11] [%] | Activity [12] [%] | Activity [13] [%] | Activity [14] [%] | Activity [15] [%] | Activity [16] [%] | Activity [17] [%] | inhibition [18] | inhibition [19] | inhibition [20] | further results
COc1ccc(NC(=O)Nc2ccc(CCC(=O)NO)cc2)cc1 | 31 | > 50 | 2.8 | 1.99 |  |  |  |  |  |  |  |  |  |  |  |  |  |  |  |  | 
COc1ccc(NC(=O)Nc2ccc(C(=O)NO)cc2)cc1 | 22.3 | > 50 | 8.03 | 4.79 |  |  |  |  |  |  |  |  |  |  |  |  |  |  |  |  | 
COc1cccc2c1C(=O)c1c(O)c3c(c(O)c1C2=O)C[C@@](O)(C(=O)CO)C[C@@H]3O[C@H]1C[C@H](N)[C@H](O)[C@H](C)O1 [DOXORUBICIN] |  | 1.9 | 0.05 | 0.09 | 0.15 | 0.7 | 0.2 |  |  |  |  |  |  |  |  |  |  |  |  |  | 
O=C(Nc1ccccc1)Nc1ccc(C(=O)NO)cc1 | 14.7 | > 50 | 2.5 | 0.53 |  |  |  |  |  |  |  |  |  |  |  |  |  |  |  |  | 
O=C(Nc1ccc(C(=O)NO)cc1)Nc1ccc([N+](=O)[O-])cc1 | 28.4 | > 50 | 12.7 | 13.2 |  |  |  |  |  |  |  |  |  |  |  |  |  |  |  |  | 
O=C(/C=C/c1ccc(NC(=O)Nc2ccc(Cl)cc2)cc1)NO | 29.9 | > 50 | 0.04 | 0.2 | 1.7 | 2.6 | 0.6 | Active | 88.4 | Tde | 7.92 | 4.28 | 0.28 | 72.5 | 17.9 | 8.85 | 0.68 | Active | Active | Active | inhibition [21]: Active; inhibition [22]: inactive; inhibition [23]: inactive; inhibition [24]: inactive; inhibition [25]: inactive; inhibition [26]: 93%; IC50 [27]: 0.0081 µM
O=C(/C=C/c1ccc(NC(=O)Nc2ccccc2)cc1)NO | 6.49 | > 50 | 0.16 | 0.3 | 1 | 2.7 | 1.2 | Active | 87.4 | Tde | 7.03 | 4.39 | 0.31 | 81.4 | 12.4 | 5.2 | 1.05 | Active | Active | Active | Ratio IC50 [28]: 6; Ratio IC50 [29]: 3; Ratio IC50 [30]: 41; Ratio IC50 [31]: 22; inhibition [21]: Active; inhibition [22]: inactive; inhibition [23]: inactive; inhibition [24]: inactive; inhibition [25]: inactive
O=C(CCc1ccc(NC(=O)Nc2ccc([N+](=O)[O-])cc2)cc1)NO | 6.37 | > 50 | 0.81 | 2.5 |  |  |  |  |  |  |  |  |  |  |  |  |  |  |  |  | 
COc1ccc(NC(=O)Nc2ccc(/C=C/C(=O)NO)cc2)cc1 | 11.9 | > 50 | 0.11 | 0.46 | 3 | 1.8 | 0.7 | Active | 82.2 | Tde | 9.66 | 7.77 | 0.39 | 82.9 | 10.2 | 5.42 | 1.46 | Active | Active | Active | Ratio IC50 [28]: 27; Ratio IC50 [29]: 7; Ratio IC50 [30]: 108; Ratio IC50 [31]: 26; inhibition [21]: Active; inhibition [22]: inactive; inhibition [23]: inactive; inhibition [24]: inactive; inhibition [25]: inactive
O=C(/C=C/c1ccc(NC(=O)Nc2ccc([N+](=O)[O-])cc2)cc1)NO | 12.6 | > 50 | 0.09 | 0.58 | 3 | 2.7 | 0.7 | Active | 87.1 | Tde | 5.74 | 7.03 | 0.18 | 82.8 | 10.1 | 5.89 | 1.2 | Active | Active | Active | Ratio IC50 [28]: 33; Ratio IC50 [29]: 5; Ratio IC50 [30]: 140; Ratio IC50 [31]: 22; inhibition [21]: Active; inhibition [22]: inactive; inhibition [23]: inactive; inhibition [24]: inactive; inhibition [25]: inactive
O=C(CCc1ccc(NC(=O)Nc2ccccc2)cc1)NO | 16.2 | > 50 | 1.59 | 0.78 |  |  |  |  |  |  |  |  |  |  |  |  |  |  |  |  | 
